From ChEMBL document CHEMBL3232832, “Derivatives of dibenzothiophene for positron emission tomography imaging of α7-nicotinic acetylcholine receptors” (J Med Chem, 2013)

Assays:
[1] = tested on: Thalamus; experiment: Drug uptake in CD-1 mouse thalamus at 0.07 mCi, iv after 90 mins co-administered with SSR180711; type: ADME, organism-based; conditions: in vivo, 1.5 h
How it was run: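 Male CD-1 mice. [18F]tracer (0.07 mCi, SA 7900 mCi/µmol, 0.2 mL) co-injected i.v. with blocker at 0 (vehicle), 0.02, 0.2, 1 or 3 mg/kg. Blocker dissolved in saline:alcohol 9:1, pH 5.5. Brain regions harvested at 90 min and gamma-counted. %ID/g, mean ± SD, n=3 per dose; ANOVA versus controls.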

[2] = tested on: Hippocampus; experiment: Drug uptake in CD-1 mouse hippocampus at 0.07 mCi, iv after 90 mins relative to drug uptake in CD-1 mouse cerebellum; type: ADME, organism-based; conditions: in vivo, 1.5 h
[3] = tested on: Brain; experiment: Drug uptake in CD-1 mouse other brain region at 70 uCi, iv administered 10 mins post SCH23390 challenge measured after 90 mins; type: ADME, organism-based; conditions: in vivo, 1.5 h
How it was run: (§1)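 Male CD-1 mice, n=3. Drug at 2 mg/kg s.c. in saline:DMSO 5:1, with vehicle controls. [18F] radiotracer (70 µCi, SA ~14000 mCi/µmol) given i.v. 10 min later. Regions harvested 90 min after tracer, gamma counted, expressed as %ID/g. Compared by single-factor ANOVA.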

[4] = tested on: Striatum; experiment: Drug uptake in CD-1 mouse striatum at 70 uCi, iv followed by compound washout by gamma-counting analysis; type: ADME, organism-based; conditions: in vivo
How it was run: (§2)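 Male CD-1 mice (25–30 g) given [18F]radioligand i.v. into a lateral tail vein (70 µCi, 8000–12000 mCi/µmol, in 0.2 mL saline). Killed by cervical dislocation at various times, three per time point. Brains dissected on ice; regions weighed and gamma-counted with injectate standards. Result as %ID/g.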

[5] = tested on: Brain; experiment: Drug uptake in CD-1 mouse other brain region at 70 uCi, iv administered 10 mins post naltrindole challenge measured after 90 mins; type: ADME, organism-based; conditions: in vivo, 1.5 h
How it was run: (§3)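 Male CD-1 mice (25–30 g). […] Brains removed 90 min later and dissected on ice. Regions weighed and gamma-counted against injectate standards. Result as %ID/g, mean ± SD, n=3; ANOVA versus controls.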

[6] = Drug uptake in CD-1 mouse superior and inferior colliculus at 70 uCi, iv administered 10 mins post spiperone challenge measured after 90 mins; type: ADME, organism-based; conditions: in vivo, 1.5 h; how it was run: as §3
[7] = tested on: Cerebellum; experiment: Drug uptake in CD-1 mouse cerebellum at 70 uCi, iv administered 10 mins post ketanserin challenge measured after 90 mins; type: ADME, organism-based; conditions: in vivo, 1.5 h; how it was run: as §1
[8] = tested on: Cerebellum; experiment: Ratio of clearance in CD-1 mouse cerebellum to clearance in CD-1 mouse other brain tissues at 70 uCi, iv followed by compound washout after 90 mins by gamma-counting analysis; type: ADME, organism-based; conditions: in vivo, 1.5 h
How it was run: (§4)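 CD-1 mouse baseline biodistribution after i.v. [18F]radioligand (70 µCi, 8000–12000 mCi/µmol, in 0.2 mL saline), three mice per time point to 90 min. Regional gamma-counting gave %ID/g, and each region was expressed as a ratio to cerebellum.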

[9] = tested on: Hippocampus; experiment: Drug uptake in CD-1 mouse hippocampus at 70 uCi, iv administered 10 mins post SCH23390 challenge measured after 90 mins; type: ADME, organism-based; conditions: in vivo, 1.5 h; how it was run: as §1
[10] = tested on: Cortex; experiment: Drug uptake in CD-1 mouse cortex at 70 uCi, iv administered 10 mins post SSR180711 challenge measured after 90 mins; type: ADME, organism-based; conditions: in vivo, 1.5 h
[11] = tested on: Hippocampus; experiment: Drug uptake in CD-1 mouse hippocampus at 70 uCi, iv after 90 mins in presence of cytisine; type: ADME, organism-based; conditions: in vivo, 1.5 h
How it was run: (§5)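 Male CD-1 mice, n=3. […] [18F] radiotracer (70 µCi, SA ~14000 mCi/µmol) given i.v. 5 min later. Regions harvested at 90 min, gamma counted, expressed as %ID/g.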

[12] = tested on: Brain; experiment: Drug uptake in CD-1 mouse other brain region at 70 uCi, iv administered 10 mins post ondansetron challenge measured after 90 mins; type: ADME, organism-based; conditions: in vivo, 1.5 h; how it was run: as §3
[13] = tested on: Cortex; experiment: Drug uptake in CD-1 mouse cortex at 70 uCi, iv after 90 mins in presence of cytisine; type: ADME, organism-based; conditions: in vivo, 1.5 h; how it was run: as §5
[14] = tested on: Brain; experiment: Drug uptake in CD-1 mouse other brain region at 70 uCi, iv administered 10 mins post SSR180711 challenge measured after 90 mins; type: ADME, organism-based; conditions: in vivo, 1.5 h
[15] = tested on: Nucleic Acid; experiment: Ratio of drug uptake from superior and inferior colliculus to cerebellum in CD-1 mouse after 90 mins; type: ADME, nucleic-acid assay; conditions: 1.5 h; how it was run: as §4
[16] = Drug uptake in CD-1 mouse frontal cortex at 70 uCi, iv followed by compound washout by gamma-counting analysis; type: ADME, organism-based; conditions: in vivo
How it was run: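 Male CD-1 mice (25–30 g), three per time point. [18F] radiotracer (70 µCi, SA 8000–12000 mCi/µmol, in 0.2 mL saline) given by tail vein. Killed at several times up to 90 min. Dissected regions weighed and gamma counted against injectate standards, giving %ID/g.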

[17] = tested on: Cortex; experiment: Drug uptake in CD-1 mouse cortex at 70 uCi, iv administered 10 mins post ketanserin challenge measured after 90 mins; type: ADME, organism-based; conditions: in vivo, 1.5 h; how it was run: as §1
[18] = tested on: Cortex; experiment: Drug uptake in CD-1 mouse cortex at 70 uCi, iv after 90 mins in presence of nicotine; type: ADME, organism-based; conditions: in vivo, 1.5 h; how it was run: as §5
[19] = tested on: Hippocampus; experiment: Drug uptake in CD-1 mouse hippocampus at 70 uCi, iv after 90 mins in presence of nicotine; type: ADME, organism-based; conditions: in vivo, 1.5 h; how it was run: as §5
[20] = Drug uptake in CD-1 mouse superior and inferior colliculus at 70 uCi, iv after 90 mins in presence of cytisine; type: ADME, organism-based; conditions: in vivo, 1.5 h
[21] = tested on: Hippocampus; experiment: Drug uptake in CD-1 mouse hippocampus at 0.07 mCi, iv after 90 mins co-administered with SSR180711; type: ADME, organism-based; conditions: in vivo, 1.5 h
How it was run: (§6)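 Male CD-1 mice (25–30 g), three per dose. Blocker in saline:ethanol 9:1 pH 5.5, given i.v. with [18F] radiotracer (70 µCi, SA 7900 mCi/µmol). Blocker doses 0, 0.02, 0.2, 1 and 3 mg/kg. Regions dissected 90 min later and gamma counted. Expressed as %ID/g, mean ± SD.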

[22] = tested on: Cortex; experiment: Drug uptake in CD-1 mouse cortex at 0.07 mCi, iv after 90 mins co-administered with SSR180711; type: ADME, organism-based; conditions: in vivo, 1.5 h; how it was run: as §6
[23] = tested on: Hippocampus; experiment: Drug uptake in CD-1 mouse hippocampus at 70 uCi, iv administered 10 mins post ketanserin challenge measured after 90 mins; type: ADME, organism-based; conditions: in vivo, 1.5 h; how it was run: as §1
[24] = tested on: Brain; experiment: Drug uptake in CD-1 mouse other brain region at 70 uCi, iv administered 10 mins post ketanserin challenge measured after 90 mins; type: ADME, organism-based; conditions: in vivo, 1.5 h; how it was run: as §3
[25] = Drug uptake in CD-1 mouse superior and inferior colliculus at 70 uCi, iv administered 10 mins post SCH23390 challenge measured after 90 mins; type: ADME, organism-based; conditions: in vivo, 1.5 h; how it was run: as §3
[26] = tested on: Cortex; experiment: Drug uptake in CD-1 mouse cortex at 70 uCi, iv administered 10 mins post ondansetron challenge measured after 90 mins; type: ADME, organism-based; conditions: in vivo, 1.5 h; how it was run: as §1
[27] = tested on: Cerebellum; experiment: Drug uptake in CD-1 mouse cerebellum at 70 uCi, iv after 90 mins in presence of nicotine; type: ADME, organism-based; conditions: in vivo, 1.5 h; how it was run: as §5
[28] = tested on: Cerebellum; experiment: Drug uptake in CD-1 mouse cerebellum at 70 uCi, iv administered 10 mins post naltrindole challenge measured after 90 mins; type: ADME, organism-based; conditions: in vivo, 1.5 h; how it was run: as §1
[29] = tested on: Cortex; experiment: Drug uptake in CD-1 mouse cortex at 70 uCi, iv administered 10 mins post SCH23390 challenge measured after 90 mins; type: ADME, organism-based; conditions: in vivo, 1.5 h; how it was run: as §1
[30] = Drug uptake in CD-1 mouse superior and inferior colliculus at 70 uCi, iv followed by compound washout by gamma-counting analysis; type: ADME, organism-based; conditions: in vivo; how it was run: as §2
[31] = tested on: Cerebellum; experiment: Drug uptake in CD-1 mouse cerebellum at 70 uCi, iv administered 10 mins post SSR180711 challenge measured after 90 mins; type: ADME, organism-based; conditions: in vivo, 1.5 h
[32] = tested on: Nucleic Acid; experiment: Ratio of drug uptake from cortex to cerebellum in CD-1 mouse after 90 mins; type: ADME, tissue-based; conditions: 1.5 h

O=S1(=O)c2cc(N3CCN4CCC3CC4)ccc2-c2cccc([18F])c21
Drug uptake [1]: Not Active | Drug uptake [2]: 94% | Drug uptake [3]: Active | Drug uptake [4]: Active | Drug uptake [5]: Active | Drug uptake [6]: Active | Drug uptake [7]: Active | Ratio [8]: 10 | Drug uptake [9]: Active | Drug uptake [10]: Not Active | Drug uptake [11]: Not Active | Drug uptake [12]: Active | Drug uptake [13]: Not Active | Drug uptake [14]: Not Active | Ratio [15]: 8 | Drug uptake [16]: Active | Drug uptake [17]: Active | Drug uptake [18]: Not Active | Drug uptake [19]: Not Active | Drug uptake [20]: Not Active | Drug uptake [21]: Not Active | Drug uptake [22]: Not Active | Drug uptake [23]: Active | Drug uptake [24]: Active | Drug uptake [25]: Active | Drug uptake [26]: Active | Drug uptake [27]: Active | Drug uptake [28]: Active | Drug uptake [29]: Active | Drug uptake [30]: Active | Drug uptake [31]: Not Active | Ratio [32]: 5.3
